The values below come from ChEMBL document CHEMBL3856284, “Discovery, design and synthesis of 6H-anthra[1,9-cd]isoxazol-6-one scaffold as G9a inhibitor through a combination of shape-based virtual screening and structure-based molecular modification” (Bioorg Med Chem, 2016).

The structures appear in SMILES notation. Active and inactive are the calls of the source. The calls are words filed in the database; no cut-off is given here.

Data set [1] deals with MCF7. The experiment in a line: Induction of necrosis in human MCF7 cells at 8 uM after 24 hrs by inverted light microscopic method. The format is functional, cell-based. A digest of the protocol:
(§1)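 MCF-7 cells were incubated 24 h with 2, 4 or 8 µM compound, with an untreated group as control. Cell morphology (distortion, blebbing, shrinkage, rounding, necrosis) was examined under an inverted light microscope at ×200.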

Data set [2] relates to Mus musculus. In words: Oral bioavailability in mouse at 10 mg/kg after 5 mins to 24 hrs by LC-MS/MS analysis. The conditions noted are these: in vivo.
The subject of data set [3] is MCF7. The experiment in a line: Induction of apoptosis in human MCF7 cells assessed as necrotic cells at 4 uM after 48 hrs by annexin V staining-based flow cytometric analysis (reference value: 5.65%). The format is functional.
Data set [4] relates to MCF7. In words: Induction of phenotypic changes in human MCF7 cells assessed as distortion at 4 uM after 24 hrs by inverted light microscopic method. The format is functional, cell-based. In a few lines:
as §1

Data set [5] deals with Mus musculus. The experiment in a line: Volume of distribution in mouse at 10 mg/kg, po after 5 mins to 24 hrs by LC-MS/MS analysis. As to conditions: in vivo.
Data set [6] has as its system MCF7. In words: Induction of apoptosis in human MCF7 cells assessed as appearance of apoptotic bodies after 24 hrs by Hoechst 33258 staining-based fluorescence microscopy. The format is functional, cell-based.
The subject of data set [7] is MCF7. The experiment in a line: Induction of apoptosis in human MCF7 cells assessed as necrotic cells at 2 uM after 48 hrs by annexin V staining-based flow cytometric analysis (reference value: 5.65%). The format is functional.
For data set [8], the system named is Mus musculus. The experiment in a line: Half life in mouse at 10 mg/kg, iv after 2 mins to 24 hrs by LC-MS/MS analysis. As to conditions: in vivo.
Data set [9] has as its system MCF7. The experiment in a line: Induction of apoptosis in human MCF7 cells assessed as viable cells at 8 uM after 48 hrs by annexin V staining-based flow cytometric analysis (reference value: 82.85%). As to conditions: MCF7, 48 h, read-out: Activity. The format is functional.
The nature of data set [10]: Antiproliferative activity against human HCT116 cells assessed as inhibition of cell viability after 72 hrs by MTT assay. The format is functional, cell-based. As to conditions: HCT-116, 72 h.
Data set [11] relates to Mus musculus. The experiment in a line: Volume of distribution in mouse at 10 mg/kg, iv after 2 mins to 24 hrs by LC-MS/MS analysis. The conditions noted are these: in vivo.
Data set [12] deals with Mus musculus. In words: Tmax in mouse at 10 mg/kg, po after 5 mins to 24 hrs by LC-MS/MS analysis. The conditions noted are these: in vivo.
In data set [13] the target is T1, Histone-lysine N-methyltransferase EHMT2 (Homo sapiens, UniProt Q96KQ7).
T1 sequence (Q96KQ7 whole entry): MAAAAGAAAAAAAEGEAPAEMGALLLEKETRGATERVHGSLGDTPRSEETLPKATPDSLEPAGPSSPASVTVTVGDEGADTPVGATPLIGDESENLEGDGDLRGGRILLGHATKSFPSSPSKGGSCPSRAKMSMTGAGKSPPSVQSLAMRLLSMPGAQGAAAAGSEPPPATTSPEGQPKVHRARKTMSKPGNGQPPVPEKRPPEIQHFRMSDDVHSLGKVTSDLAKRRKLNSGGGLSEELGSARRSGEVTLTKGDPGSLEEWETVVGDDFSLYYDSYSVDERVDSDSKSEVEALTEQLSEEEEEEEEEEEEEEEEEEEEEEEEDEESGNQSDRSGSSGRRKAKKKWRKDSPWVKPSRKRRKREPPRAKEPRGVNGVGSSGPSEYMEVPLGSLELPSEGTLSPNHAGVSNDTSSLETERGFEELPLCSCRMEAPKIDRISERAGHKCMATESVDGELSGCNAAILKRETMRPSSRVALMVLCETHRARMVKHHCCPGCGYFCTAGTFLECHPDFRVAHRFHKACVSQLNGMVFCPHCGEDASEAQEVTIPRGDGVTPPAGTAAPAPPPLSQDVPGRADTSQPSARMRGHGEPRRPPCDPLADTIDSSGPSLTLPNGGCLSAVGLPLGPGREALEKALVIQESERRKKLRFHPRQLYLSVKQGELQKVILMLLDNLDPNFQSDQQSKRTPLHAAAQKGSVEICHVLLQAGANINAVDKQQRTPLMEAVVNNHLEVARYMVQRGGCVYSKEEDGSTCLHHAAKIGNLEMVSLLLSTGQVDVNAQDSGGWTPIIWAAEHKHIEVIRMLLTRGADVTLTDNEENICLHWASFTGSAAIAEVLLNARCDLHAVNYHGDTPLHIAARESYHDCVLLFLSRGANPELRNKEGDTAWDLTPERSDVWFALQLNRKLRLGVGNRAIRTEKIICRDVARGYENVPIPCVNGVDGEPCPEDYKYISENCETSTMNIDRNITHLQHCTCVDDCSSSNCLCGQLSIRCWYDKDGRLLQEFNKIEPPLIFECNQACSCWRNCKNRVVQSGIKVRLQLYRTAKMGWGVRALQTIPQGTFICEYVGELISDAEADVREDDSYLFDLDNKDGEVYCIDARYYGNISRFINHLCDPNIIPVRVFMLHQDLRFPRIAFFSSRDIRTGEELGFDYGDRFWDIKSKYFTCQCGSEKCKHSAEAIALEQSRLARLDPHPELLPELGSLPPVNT
In words: Inhibition of G9a (unknown origin) using biotinylated-histone H3 (1 to 21 residues)/S-adenosyl-methionine as substrate/methyl donor after 3 hrs by AlphaScreen assay. In a few lines: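 AlphaScreen G9a assay. Compounds were first screened at 10 µM. IC50 came from concentration-response curves of ten escalating concentrations (0.1 nM–10 µM), using two independent experiments, reported as mean ± SD.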

Data set [14] has as its system MCF7. In words: Induction of apoptosis in human MCF7 cells assessed as late apoptotic cells at 2 uM after 48 hrs by annexin V staining-based flow cytometric analysis (reference value: 11%). The format is functional.
Data set [15] has as its system Mus musculus. The experiment in a line: AUC in mouse at 10 mg/kg, iv after 2 mins to 24 hrs by LC-MS/MS analysis. The conditions noted are these: in vivo.
In data set [16] the test system is Mus musculus. The experiment in a line: Clearance in mouse at 10 mg/kg, iv after 2 mins to 24 hrs by LC-MS/MS analysis. As to conditions: in vivo.
Data set [17] deals with Mus musculus. In words: Cmax in mouse at 10 mg/kg, po after 5 mins to 24 hrs by LC-MS/MS analysis. The conditions noted are these: in vivo.
Data set [18] deals with Mus musculus. The experiment in a line: AUC in mouse at 10 mg/kg, po after 5 mins to 24 hrs by LC-MS/MS analysis. The conditions noted are these: in vivo.
The test system of data set [19] is MCF7. In words: Induction of apoptosis in human MCF7 cells assessed as late apoptotic cells at 8 uM after 48 hrs by annexin V staining-based flow cytometric analysis (reference value: 11%). The format is functional.
Data set [20] has as its system Mus musculus. In words: Cmax in mouse at 10 mg/kg, iv after 2 mins to 24 hrs by LC-MS/MS analysis. As to conditions: in vivo.
The test system of data set [21] is Mus musculus. The experiment in a line: Clearance in mouse at 10 mg/kg, po after 5 mins to 24 hrs by LC-MS/MS analysis. As to conditions: in vivo.

In the case of `O=C1c2ccccc2-c2onc3c(N4CCCCC4)cc(NCCN4CCCC4)c1c23`, the outcome in data set [1] and in data set [4] was Active. In [2], the bioavailability was determined as 55.5%. For the same compound, the Activity in data set [3] is 3.1%; in data set [6], “Dose-dependent effect”; in data set [7], 3.2%; in data set [14], 18.25%; in data set [19] it was 30.05%. Further, the values for the Vd in data set [5] and in data set [11] were 90.7 L/kg and 80.2 L/kg, respectively. Besides, in data set [8], the half-life was 6.9 h. In [9], the viability at 8 µM came to 66.5%. The IC50 was 3180 nM in data set [10] and 2180 nM in data set [13]. Besides, the Tmax in data set [12] came out at 6.7 h. Besides, the AUC in data set [15] was 1300 ng·h/mL; in [18], 724 ng·h/mL. In addition, the clearance in data set [16] is 135 mL/min/kg. Moreover, the values for the Cmax in data set [17] and in data set [20] were 70.7 ng/mL and 188 ng/mL, respectively. Also, in [21], the CL/F was 253 mL/min/kg.
